The results in this text go back to ChEMBL document CHEMBL4371052, “Diarylcarbonates are a new class of deubiquitinating enzyme inhibitor” (Bioorg Med Chem Lett, 2019).

For experiment [1], the target named is Ubiquitin carboxyl-terminal hydrolase 9X (Homo sapiens) (UniProt Q93008). The experiment in a line: Inhibition of USP9x in HEK293T cell lysates assessed as enzyme recovery at 250 uM using HA-tagged vinyl-sulfone as substrate preincubated for 40 mins followed by 10-fold dilution and subsequent substrate addition measured up to 2 hrs by Western blot analysis. The experiment is classed as subcellular. The conditions noted are these: Lysate.
Sequence of Ubiquitin carboxyl-terminal hydrolase 9X (Homo sapiens) (Q93008 whole entry): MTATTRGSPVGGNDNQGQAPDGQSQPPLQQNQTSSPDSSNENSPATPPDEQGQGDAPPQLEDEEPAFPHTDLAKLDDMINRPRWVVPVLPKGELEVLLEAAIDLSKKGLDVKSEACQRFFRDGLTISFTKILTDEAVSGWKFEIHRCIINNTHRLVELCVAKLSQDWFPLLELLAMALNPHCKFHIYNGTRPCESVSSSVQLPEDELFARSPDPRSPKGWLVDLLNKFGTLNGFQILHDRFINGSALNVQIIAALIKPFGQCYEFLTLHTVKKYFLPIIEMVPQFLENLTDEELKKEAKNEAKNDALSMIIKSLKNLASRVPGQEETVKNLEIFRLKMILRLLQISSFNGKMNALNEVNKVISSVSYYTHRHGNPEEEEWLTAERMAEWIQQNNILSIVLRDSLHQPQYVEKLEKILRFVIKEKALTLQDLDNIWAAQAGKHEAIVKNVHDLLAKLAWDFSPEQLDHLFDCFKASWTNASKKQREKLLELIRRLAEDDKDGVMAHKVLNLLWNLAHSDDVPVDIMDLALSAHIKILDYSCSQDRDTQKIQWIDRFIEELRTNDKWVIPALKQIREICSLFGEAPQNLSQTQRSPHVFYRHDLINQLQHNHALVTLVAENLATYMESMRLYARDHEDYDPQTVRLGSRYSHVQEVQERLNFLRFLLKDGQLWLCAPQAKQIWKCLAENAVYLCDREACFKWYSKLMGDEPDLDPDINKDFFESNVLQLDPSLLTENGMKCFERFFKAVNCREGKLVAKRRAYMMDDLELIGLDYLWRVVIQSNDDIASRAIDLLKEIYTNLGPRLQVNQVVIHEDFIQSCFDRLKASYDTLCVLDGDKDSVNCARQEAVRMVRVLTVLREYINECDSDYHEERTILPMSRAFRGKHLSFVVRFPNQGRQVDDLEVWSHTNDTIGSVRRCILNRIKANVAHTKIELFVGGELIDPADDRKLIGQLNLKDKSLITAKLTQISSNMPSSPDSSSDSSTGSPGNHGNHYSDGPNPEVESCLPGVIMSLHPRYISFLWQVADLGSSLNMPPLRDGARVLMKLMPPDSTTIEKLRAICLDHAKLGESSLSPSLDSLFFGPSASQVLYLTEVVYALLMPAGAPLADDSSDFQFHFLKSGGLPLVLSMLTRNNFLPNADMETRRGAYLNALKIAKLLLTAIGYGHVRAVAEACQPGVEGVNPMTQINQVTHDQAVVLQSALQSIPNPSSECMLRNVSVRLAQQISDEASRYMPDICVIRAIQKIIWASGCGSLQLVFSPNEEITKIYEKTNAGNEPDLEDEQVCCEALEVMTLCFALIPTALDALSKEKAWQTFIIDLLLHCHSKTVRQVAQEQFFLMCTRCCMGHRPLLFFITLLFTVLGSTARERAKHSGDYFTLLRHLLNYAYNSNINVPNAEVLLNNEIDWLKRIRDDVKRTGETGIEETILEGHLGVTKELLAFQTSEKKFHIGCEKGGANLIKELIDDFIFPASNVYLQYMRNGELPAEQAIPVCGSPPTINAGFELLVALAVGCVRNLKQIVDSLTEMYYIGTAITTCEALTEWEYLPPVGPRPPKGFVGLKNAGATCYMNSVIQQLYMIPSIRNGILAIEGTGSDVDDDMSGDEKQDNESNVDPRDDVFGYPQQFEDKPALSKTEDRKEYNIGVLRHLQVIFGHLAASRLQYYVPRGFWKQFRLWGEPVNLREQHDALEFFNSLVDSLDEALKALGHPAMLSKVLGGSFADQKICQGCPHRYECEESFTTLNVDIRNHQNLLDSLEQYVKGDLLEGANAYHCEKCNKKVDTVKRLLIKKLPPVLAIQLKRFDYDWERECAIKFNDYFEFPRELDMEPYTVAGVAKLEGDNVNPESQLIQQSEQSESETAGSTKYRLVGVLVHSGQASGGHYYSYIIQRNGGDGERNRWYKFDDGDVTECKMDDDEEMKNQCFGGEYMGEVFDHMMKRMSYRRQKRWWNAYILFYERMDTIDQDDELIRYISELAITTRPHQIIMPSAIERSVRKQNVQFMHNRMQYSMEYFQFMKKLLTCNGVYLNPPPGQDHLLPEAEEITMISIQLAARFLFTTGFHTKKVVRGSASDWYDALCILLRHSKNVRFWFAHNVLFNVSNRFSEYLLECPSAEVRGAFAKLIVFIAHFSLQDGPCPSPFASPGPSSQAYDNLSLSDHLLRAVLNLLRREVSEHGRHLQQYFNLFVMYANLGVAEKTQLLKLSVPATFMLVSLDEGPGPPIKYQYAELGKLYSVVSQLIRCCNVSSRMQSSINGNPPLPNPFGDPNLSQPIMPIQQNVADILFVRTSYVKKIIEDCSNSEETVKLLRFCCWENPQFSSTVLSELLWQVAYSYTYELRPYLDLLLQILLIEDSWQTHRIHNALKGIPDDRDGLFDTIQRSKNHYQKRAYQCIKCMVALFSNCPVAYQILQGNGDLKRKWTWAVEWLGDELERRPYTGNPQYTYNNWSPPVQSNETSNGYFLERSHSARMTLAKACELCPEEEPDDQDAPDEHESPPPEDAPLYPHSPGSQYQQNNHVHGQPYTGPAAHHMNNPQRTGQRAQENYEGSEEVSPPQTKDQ

Experiment [2] in a line: Inhibition of deubiquitinase in HEK293T cells expressing N-terminal HA-tagged ubiquitin assessed as stabilization of HMW-Ub proteins after 2 hrs by Western blot analysis. Type of experiment: cell-based, Homo sapiens.
For experiment [3], the target named is Ubiquitin carboxyl-terminal hydrolase 9X (Homo sapiens) (UniProt Q93008). The experiment in a line: Inhibition of USP9x in HEK293T cell lysates at 25 uM using HA-tagged vinyl-sulfone as substrate measured after 2 to 30 mins by Western blot analysis. Type of experiment: subcellular. As to conditions: Lysate. The procedure, abridged:
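HEK 293T lysate (1.5 mg/ml) given compound (25 μM) or DMSO at the same time as HA-Ub-VS (1.5 μM). Aliquots withdrawn over time were run on SDS-PAGE and immunoblotted for HA.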

In experiment [4] the target is T1, Ubiquitin carboxyl-terminal hydrolase 19 (Homo sapiens) (UniProt O94966).
T1 sequence (whole entry): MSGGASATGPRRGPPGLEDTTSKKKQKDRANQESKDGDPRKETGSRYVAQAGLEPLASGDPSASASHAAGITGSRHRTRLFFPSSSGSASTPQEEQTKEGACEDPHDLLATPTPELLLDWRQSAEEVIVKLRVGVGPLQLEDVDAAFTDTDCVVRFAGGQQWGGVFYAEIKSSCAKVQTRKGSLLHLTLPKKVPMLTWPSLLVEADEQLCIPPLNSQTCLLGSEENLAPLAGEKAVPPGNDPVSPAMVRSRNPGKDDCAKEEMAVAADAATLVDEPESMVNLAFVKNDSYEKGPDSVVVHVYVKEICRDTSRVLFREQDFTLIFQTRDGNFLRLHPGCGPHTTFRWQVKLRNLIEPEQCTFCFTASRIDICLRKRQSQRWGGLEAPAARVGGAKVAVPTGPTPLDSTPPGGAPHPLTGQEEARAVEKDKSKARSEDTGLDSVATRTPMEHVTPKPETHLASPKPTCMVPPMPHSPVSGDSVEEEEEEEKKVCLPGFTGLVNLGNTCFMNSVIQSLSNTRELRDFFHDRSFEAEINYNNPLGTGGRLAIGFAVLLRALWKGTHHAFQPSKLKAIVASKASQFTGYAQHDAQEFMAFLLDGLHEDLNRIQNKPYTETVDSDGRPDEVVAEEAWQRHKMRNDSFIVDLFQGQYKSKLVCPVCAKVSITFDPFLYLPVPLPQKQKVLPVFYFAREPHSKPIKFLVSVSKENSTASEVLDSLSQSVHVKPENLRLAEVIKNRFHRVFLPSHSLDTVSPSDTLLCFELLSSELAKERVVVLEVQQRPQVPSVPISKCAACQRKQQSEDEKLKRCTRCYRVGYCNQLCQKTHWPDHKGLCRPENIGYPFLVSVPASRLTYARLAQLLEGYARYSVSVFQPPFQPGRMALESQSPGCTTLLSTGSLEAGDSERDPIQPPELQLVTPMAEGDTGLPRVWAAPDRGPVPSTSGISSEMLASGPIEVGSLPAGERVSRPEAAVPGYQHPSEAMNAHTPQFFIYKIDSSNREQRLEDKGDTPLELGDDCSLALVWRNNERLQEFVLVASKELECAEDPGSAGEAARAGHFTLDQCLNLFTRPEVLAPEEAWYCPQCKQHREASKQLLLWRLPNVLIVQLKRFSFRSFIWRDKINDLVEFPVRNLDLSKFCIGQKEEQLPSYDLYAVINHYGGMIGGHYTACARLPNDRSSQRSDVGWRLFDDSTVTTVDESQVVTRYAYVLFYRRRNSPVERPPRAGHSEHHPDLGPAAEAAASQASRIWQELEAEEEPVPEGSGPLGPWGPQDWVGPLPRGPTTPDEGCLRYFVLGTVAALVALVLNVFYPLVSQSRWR
Put plainly: Inhibition of USP19 in HEK293T cell lysates assessed as enzyme recovery at 250 uM using HA-tagged vinyl-sulfone as substrate […] followed by 10-fold dilution and subsequent substrate addition measured up to 2 hrs by Western blot analysis. The experiment is classed as subcellular. As to conditions: Lysate.

The target of experiment [5] is Ubiquitin carboxyl-terminal hydrolase 7 (Homo sapiens) (UniProt Q93009). The experiment in a line: Inhibition of USP7 in HEK293T cell lysates assessed as enzyme recovery at 250 uM using HA-tagged vinyl-sulfone as substrate […] followed by 10-fold dilution and subsequent substrate addition measured up to 2 hrs by Western blot analysis. The experiment is classed as subcellular. As to conditions: Lysate.
Sequence of Ubiquitin carboxyl-terminal hydrolase 7 (Homo sapiens) (Q93009 whole entry, looked up): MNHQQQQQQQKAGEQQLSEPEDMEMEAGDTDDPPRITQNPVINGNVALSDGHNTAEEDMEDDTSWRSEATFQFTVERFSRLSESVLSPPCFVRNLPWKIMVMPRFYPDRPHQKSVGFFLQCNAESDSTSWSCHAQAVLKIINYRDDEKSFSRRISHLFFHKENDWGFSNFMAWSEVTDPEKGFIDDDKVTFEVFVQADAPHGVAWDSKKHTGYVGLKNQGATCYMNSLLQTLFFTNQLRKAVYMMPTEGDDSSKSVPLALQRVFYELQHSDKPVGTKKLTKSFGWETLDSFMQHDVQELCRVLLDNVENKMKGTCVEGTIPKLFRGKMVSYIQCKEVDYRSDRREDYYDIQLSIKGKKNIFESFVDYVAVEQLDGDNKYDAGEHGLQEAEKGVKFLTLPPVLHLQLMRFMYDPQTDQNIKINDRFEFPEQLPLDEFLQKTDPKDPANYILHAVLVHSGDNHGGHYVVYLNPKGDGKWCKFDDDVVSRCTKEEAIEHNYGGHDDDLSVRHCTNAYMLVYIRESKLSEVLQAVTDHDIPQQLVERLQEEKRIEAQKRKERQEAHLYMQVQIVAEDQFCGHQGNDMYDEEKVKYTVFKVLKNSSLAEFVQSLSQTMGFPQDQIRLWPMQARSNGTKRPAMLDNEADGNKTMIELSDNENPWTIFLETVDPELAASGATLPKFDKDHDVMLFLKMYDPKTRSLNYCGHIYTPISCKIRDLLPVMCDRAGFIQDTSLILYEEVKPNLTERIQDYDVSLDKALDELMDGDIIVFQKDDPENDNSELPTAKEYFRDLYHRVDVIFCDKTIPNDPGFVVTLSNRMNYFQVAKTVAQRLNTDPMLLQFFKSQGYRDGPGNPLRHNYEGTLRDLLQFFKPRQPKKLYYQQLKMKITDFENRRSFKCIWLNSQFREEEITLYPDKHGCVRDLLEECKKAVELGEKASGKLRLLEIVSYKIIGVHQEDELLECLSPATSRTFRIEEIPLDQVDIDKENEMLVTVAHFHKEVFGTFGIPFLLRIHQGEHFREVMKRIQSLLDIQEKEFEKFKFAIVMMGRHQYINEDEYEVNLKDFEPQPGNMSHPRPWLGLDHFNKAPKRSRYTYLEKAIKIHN

The target of experiment [6] is T2, Ubiquitin carboxyl-terminal hydrolase 8 (Homo sapiens) (UniProt P40818).
T2 sequence (whole entry): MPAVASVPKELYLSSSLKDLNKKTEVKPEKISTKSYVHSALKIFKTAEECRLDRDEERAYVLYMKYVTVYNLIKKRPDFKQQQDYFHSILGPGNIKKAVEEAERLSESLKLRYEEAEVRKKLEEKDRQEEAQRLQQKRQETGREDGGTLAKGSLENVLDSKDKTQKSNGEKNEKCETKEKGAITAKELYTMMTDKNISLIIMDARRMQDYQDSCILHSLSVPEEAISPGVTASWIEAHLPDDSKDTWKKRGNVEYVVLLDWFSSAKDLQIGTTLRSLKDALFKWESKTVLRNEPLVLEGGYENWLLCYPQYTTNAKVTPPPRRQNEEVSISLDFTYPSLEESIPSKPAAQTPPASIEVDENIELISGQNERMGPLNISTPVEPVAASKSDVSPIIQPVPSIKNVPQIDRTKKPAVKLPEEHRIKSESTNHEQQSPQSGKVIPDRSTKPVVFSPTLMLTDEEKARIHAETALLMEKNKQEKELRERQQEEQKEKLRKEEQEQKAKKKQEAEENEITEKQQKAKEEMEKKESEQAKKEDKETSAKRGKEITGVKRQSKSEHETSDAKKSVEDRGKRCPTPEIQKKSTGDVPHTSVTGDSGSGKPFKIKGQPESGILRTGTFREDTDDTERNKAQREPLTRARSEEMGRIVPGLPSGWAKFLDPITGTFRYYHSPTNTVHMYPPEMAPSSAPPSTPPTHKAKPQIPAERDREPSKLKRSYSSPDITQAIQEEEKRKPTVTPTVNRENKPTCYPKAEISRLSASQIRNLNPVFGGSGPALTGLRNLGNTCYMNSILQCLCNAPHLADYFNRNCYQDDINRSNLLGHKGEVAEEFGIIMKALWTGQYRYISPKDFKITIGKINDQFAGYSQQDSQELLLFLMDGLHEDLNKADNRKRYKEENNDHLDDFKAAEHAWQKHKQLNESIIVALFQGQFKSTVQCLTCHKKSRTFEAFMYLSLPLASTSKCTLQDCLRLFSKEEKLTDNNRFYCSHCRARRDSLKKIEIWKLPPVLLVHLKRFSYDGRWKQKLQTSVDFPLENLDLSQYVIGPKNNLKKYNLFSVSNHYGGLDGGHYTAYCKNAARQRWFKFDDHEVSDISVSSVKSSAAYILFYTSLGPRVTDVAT
Put plainly: Inhibition of USP8 in HEK293T cell lysates assessed as enzyme recovery at 250 uM using HA-tagged vinyl-sulfone as substrate preincubated for 40 mins followed by 10-fold dilution and subsequent substrate addition measured up to 2 hrs by Western blot analysis. The experiment is classed as subcellular. The conditions noted are these: Lysate.

The source made the active and inactive calls. The rule behind the calls is not given here.

For `NCc1ccc(OC(=O)Oc2ccc3ccccc3c2)cc1`, the inhibition result in experiment [1], in experiment [3], in experiment [4], in experiment [5] and in experiment [6] was “inactive” in each case. Besides, the concentration giving a half-maximal response (EC50) in experiment [2] was 20 µM.
